# In PMC9989826 (Cell Reports, 2023):
# Experiments:
# [1] = test system: CCl4-intoxicated Nep−/− mice; assay: Captopril or losartan co-treatment of CCl4-intoxicated Nep−/− mice; type: in vivo, mouse; details: losartan 5 mg/kg/day or captopril 4 mg/kg/day for four weeks, vs non-treated fibrotic Nep−/− mice, n = 6
# Method in brief: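 Nep−/− mice (C57BL/6J background, male and female, 10–12 weeks) exposed to CCl4 at 1L/min three times weekly for four weeks, with phenobarbital 3.0 mg/kg/day in drinking water. Losartan or captopril co-treatment ran through the same four weeks. Sirius red-stained sections scored by morphometry; portal pressure recorded in mm Hg; hepatic Col1a1 mRNA by qPCR. Mean ± SEM.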
# [2] = test system: fibrotic WT (C57BL6/J) mice; assay: Entresto study: oral treatment of fibrotic WT mice; type: in vivo, mouse; details: oral 100 mg/kg for 14 days; fibrotic mice vs control
# Method in brief: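 Male and female WT mice, 10–12 weeks, made fibrotic over 7 weeks by i.p. CCl4 plus either ethanol in drinking water or Western diet. Entresto tablet (49mg/51mg) crushed and resuspended in 0.9% NaCl; valsartan and sacubitril prepared the same way. Dosed orally for 14 days until sacrifice. Portal pressure measured at the end; hepatic Col1a1 mRNA also assessed. Mean ± SEM.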
# [3] = test system: primary HSCs from Nep−/− mice; assay: Immunofluorescence and confocal microscopy of collagen I and αSMA; type: cell-based, mouse; details: full-length NPY, 24 h
# Method in brief: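 Primary Nep−/− HSCs, activated by at least one week of culture, were serum-starved 12 h. […] Cells were fixed in 4% paraformaldehyde and permeabilized with 1% Triton X-100, each 10 min at 37°C, then blocked 1 h in 1% BSA. Anti-collagen I (1:50) and anti-α-SMA (1:200) ran overnight at 4°C, secondaries (1:3000) 2 h, with DAPI counterstain. Confocal fluorescence was quantified from three independent experiments.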
# [4] = test system: primary mouse HSC (WT and Nep−/−); assay: Western blot of ROCK, p-moesin and p-ERK in primary HSCs; type: cell-based; details: NPY 1 nM, 24 h, compared with WT cells
# Method in brief: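 Primary HSCs from WT and Nep−/− mice were cultured at least one week until fully activated. They were seeded at 300,000 cells/well in DMEM with 20% FBS, and buffers were free of Zn and EDTA. […] Protein was read by western blot with GAPDH as loading control.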
# WT mice = assay: Intraperitoneal injection of NPYFL or its C-terminal fragments in WT mice; type: in vivo, mouse; details: i.p., 72 hours, n = 6/group
# [5] = test system: primary mouse HSC (WT and Nep−/−); assay: mRNA expression; type: cell-based; details: NPY 1 nM, 24 h
# primary Nep−/− HSCs = assay: Determination of cellular cAMP; type: cell-based, mouse; details: serum starved, full-length NPY 1 nM or mix of C-terminal fragments 30 μM, 30 min (methods), 24 h (Figure 4F), n = 3–4
# Method in brief: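 HSCs isolated from WT and Nep−/− mice were cultured at least one week (fully activated) in DMEM/20% FBS with penicillin-streptomycin, in Zn- and EDTA-free buffers. […] Competitive cAMP ELISA, normalised to total protein; mean ± SEM.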
# [6] = test system: primary mouse HSC (WT and Nep−/−); assay: Collagen gel contraction assay; type: cell-based; details: primary mouse HSCs on collagen gels, NPY 0–100 nM, 0–48 h; Nep−/− vs WT
# Method in brief: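 Primary HSCs were isolated from WT and Nep−/− mice and cultured at least one week until fully activated. 1 × 10^4 cells were embedded in 1 mg/mL collagen gels, in triplicate per group. […] Gel area was tracked from images taken at fixed camera distance over time, as % of initial surface; mean ± SEM, n = 3–6.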
molecule,measurement,setting,value
C[C@H](CS)C(=O)N1CCC[C@H]1C(=O)O [captopril],hepatic Col1a1 mRNA expression,[1],significantly reduced
same,portal pressure,[1],significantly reduced
CCCCc1nc(Cl)c(CO)n1Cc1ccc(-c2ccccc2-c2nn[nH]n2)cc1 [losartan],hepatic Col1a1 mRNA expression,[1],significantly reduced
same,portal pressure,[1],significantly reduced
CCOC(=O)[C@H](C)C[C@@H](Cc1ccc(-c2ccccc2)cc1)NC(=O)CCC(=O)O [sacubitril],"portal pressure, single components of Entresto",[2],Neither valsartan nor sacubitril were able to significantly reduce portal pressure
CCCCC(=O)N(Cc1ccc(-c2ccccc2-c2nnn[nH]2)cc1)[C@H](C(=O)O)C(C)C [valsartan],"portal pressure, single components of Entresto",[2],Neither valsartan nor sacubitril were able to significantly reduce portal pressure
Neuropeptide Y [NPY],αSMA expression (immunofluorescence),[3],increased
same,ROCK protein and p-moesin expression (western blot),[4],increased further
same,hepatic Acta2 mRNA expression,WT mice,significantly induced
same,"hepatic mRNA expression of the main fibrotic markers, Col1a1 and Tgfβ1",WT mice,induced
same,portal pressure,WT mice,increase
same,Col1a1 mRNA level,[5]; Nep−/− HSCs,decreased
same,Tgfβ1 mRNA level,[5]; Nep−/− HSCs,decreased
same,Acta2 mRNA expression,"[5]; Nep−/− HSCs, compared with WT control",induced
same,Col1a1 mRNA level,[5]; WT HSCs,increased
same,Tgfβ1 mRNA level,[5]; WT HSCs,increased
same,cAMP measurements (pmol cAMP per mg of total protein),primary Nep−/− HSCs,reduction
same,HSC contraction (decrease of gel surface),[6],induced more HSC contraction
